Compounds with a hit are over-represented: about 27% of the library has one in this group of screens.
CYP2C19 inh: blocks human cytochrome P450 2C19. P33261. CYP2C19 Supersomes, luciferin-H EGE luminescence, 30 min. inhibition, % at 5 µM. 96,000 compounds, 21% hits;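 active = CYP2C19 inhibition above a set limit at 5 µM in the primary screen, cut at about 50% in these data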;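 note: plate controls were negative control wells for no effect and 2.5 mM tranylcypromine positive control for full effect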
Target sequence (P33261 whole entry, looked up): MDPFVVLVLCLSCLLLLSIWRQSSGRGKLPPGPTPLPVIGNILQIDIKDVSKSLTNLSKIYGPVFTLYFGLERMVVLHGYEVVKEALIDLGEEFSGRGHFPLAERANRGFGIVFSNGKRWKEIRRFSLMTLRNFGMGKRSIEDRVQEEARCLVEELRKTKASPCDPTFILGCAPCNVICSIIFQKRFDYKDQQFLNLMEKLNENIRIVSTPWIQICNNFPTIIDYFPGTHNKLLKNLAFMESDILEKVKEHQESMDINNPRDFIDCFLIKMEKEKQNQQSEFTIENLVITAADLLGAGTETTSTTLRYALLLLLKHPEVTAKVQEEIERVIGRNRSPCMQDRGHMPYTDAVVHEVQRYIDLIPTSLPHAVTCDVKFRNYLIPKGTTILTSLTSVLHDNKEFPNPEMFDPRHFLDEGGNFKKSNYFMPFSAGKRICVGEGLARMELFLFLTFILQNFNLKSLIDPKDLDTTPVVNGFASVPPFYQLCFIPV
CYP2C19 act: activators of human cytochrome P450 2C19; P33261; recombinant CYP2C19, luciferin-H EGE luminescence; hits give high values; 0 = fully inhibited enzyme, 1 = untreated enzyme; activation factor at 5 µM; 96,000 tested, under 10 active; AID 1025;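 active = activation factor of at least 2 at 5 µM in the primary screen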;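 note: 0 = wells with 2.5 mM tranylcypromine and 1 = vehicle-only wells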
Cav3 T inh: human Cav3.2 channel inhibition, primary screen; O95180; Cav3.2-expressing cells, Fluo-4 calcium fluorescence FDSS; hits give low values; B-score at 10 µM; 100,000 compounds, 4% hits;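 active = single-dose well whose peak fluorescence ratio is a statistical outlier from its plate by either plate-standardised score or position-corrected B-score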
HIV Rev-RRE inh: HIV Rev-RRE protein-RNA interaction inhibition | AID 704 | inhibition, % at 8 µM | P05866 | 97,000 compounds, 0.79% hits | Rev peptide-RRE RNA binding, FRET;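 active = inhibition above the screen-wide mean plus 3 SD, cut at about 35% in these data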;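 note: 0% = median DMSO wells and 100% = median Neomycin B control wells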
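Test system: Cy5-tagged RRE RNA duplex with fluorescein-tagged Rev peptide | Read-out: % inhibition of FRET ratio versus controls | Probe or stimulus: Labelled Rev peptide | Incubation: 5 min RNA-compound premix plus 15 min binding step, 25 °C | Technique: FRET fluorescence readout | Benchmarks: DMSO low control, neomycin B high control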
CYP2C9 activ: activators of human CYP2C9; P11712; recombinant CYP2C9, luciferin-H conversion, luminescence; hits give high values; factor 1 = untreated enzyme, 0 = blocked; activation factor at 5 µM; 96,000 compounds, 1.4% hits;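 active = activation factor of 2 or more for CYP2C9 at a 5 µM dose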;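 note: 0 = sulfaphenazole-blocked wells and 1 = vehicle-only wells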
CYP2C9 inhib: inhibitors of human CYP2C9; CYP2C9 Supersomes, luciferin-H conversion, luminescence; inhibition, % at 5 µM; 96,000 compounds, 20% hits; AID 777;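 active = blocking of liver enzyme CYP2C9 beyond about 50% at 5 µM, limit read from the data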
Numbers without * were called inactive; · = not tested or not shown.

SMILES	CYP2C19 inh	CYP2C19 act	Cav3 T inh	HIV Rev-RRE inh	CYP2C9 activ	CYP2C9 inhib
O=C(Cn1c(C(=O)N2CCN(C3CCCCC3)CC2)cc2sccc21)c1ccccc1	87.3*	0.1	-0.232	-0.7	0.3	73.0*
O=C(Nc1ccc(-c2csc(Nc3ccc(Cl)cc3)n2)cc1)c1cccc(C(F)(F)F)c1	·	·	-0.0086	·	·	·
NS(=O)(=O)c1ccc(NC(=O)C2COc3ccccc3O2)cc1 (stereo unspecified)	14.4	0.9	-0.62	9.0	0.8	16.5
CCN(CC)c1ccc(C2Nc3cccc4cccc(c34)N2)c(O)c1	24.2	0.8	-0.199	2.7	1.2	-15.7
CCC1(CC)Cc2ccccc2-c2nc(CN3CCOCC3)[nH]c(=O)c21	11.8	0.9	-0.676	1.4	1	-3.1
Cc1ccc(C(=O)OCC(=O)Nc2ncc(Cl)cc2Cl)cc1NC(=O)c1ccco1	91.5*	0.1	0.381	4.3	0.3	69.1*
CCCS(=O)(=O)N1CCc2cc(OC)c(OC)cc2C1	55.2*	0.4	-0.632	10.8	1	3.2
CCOC(=O)c1nnn(-c2nonc2N)c1C	15.4	0.8	-0.669	4.8	1.1	-10.6
COc1ccc(-c2ccc(N(C)C)cc2)cc1[C@H]1[C@H]2C=CC[C@@H](C)[C@@H]2C(=O)N1Cc1ccccc1	·	·	-0.859	·	·	·
COc1nc(OC)nc(N2CCC(C(=O)NCc3ccco3)CC2)n1	-9.6	1.1	0.991	·	1.4	-38.5
CN(Cc1ccccc1)C(=O)CN(c1ccc(F)cc1)S(=O)(=O)c1ccc2c(c1)OCCO2	·	·	-5.04*	6.7	·	·
COC(=O)C1N[C@@H]([C@@H](NC(=O)COc2ccccc2)C(=O)NCc2ccc(OC)cc2)SC1(C)C (stereo partly specified)	·	·	0.706	·	·	·
Cc1ccc(N2C(=S)N=C(Nc3ccccc3C)C23CCOC(C)(C)C3)cc1 (stereo unspecified)	33.2	0.7	-6.05*	-1.5	0.5	51.1*
COc1ccc(-c2cc(=O)oc3c(C)c(OCc4nn[nH]n4)ccc23)cc1	78.7*	0.2	2.06	5.8	0	97.1*
Cc1ccc(S(=O)(=O)NNC(=O)C2Cc3c(ccc4ccccc34)O2)cc1 (stereo unspecified)	20.0	0.8	-2.21	10.8	0.4	55.6*
COCCn1c(-c2ccc(OC)cc2)nc2oc3cc(OC)ccc3c(=O)c2c1=O	-5.4	1.1	1.26	11.0	1	-3.4
CC(C)(C)c1ccc(C(=O)Nc2cnccn2)cc1	12.3	0.9	0.133	-0.8	0.8	24.4
CCSc1nnc(NC(=O)C2C3C=CC(C3)C2C(=O)O)s1 (stereo unspecified)	23.1	0.8	0.42	5.5	0.8	24.4
Cc1cc(C)cc(NC(=O)c2cc(S(=O)(=O)NCc3ccco3)ccc2F)c1	13.4	0.9	-2.87	13.0	0.6	37.4
Cc1cc(C)n(S(=O)(=O)c2cc(Cl)ccc2Cl)n1	58.8*	0.4	-0.971	5.0	1.7	-66.3
CCCCC1(Cc2cccc([N+](=O)[O-])c2)C(=O)N(c2ccccc2)N(c2ccccc2)C1=O	79.6*	0.2	-2.26	15.2	0.2	80.5*
Cc1ccc(C(=O)N2CCC(C(N)=O)CC2)cc1C	-1.1	1	-2.26	5.2	1.3	-33.9
O=C1NC(c2ccccc2)=C(c2nc3ccccc3s2)C(c2ccc(O)cc2)N1 (stereo unspecified)	1.2	1	-1.75	8.7	0.6	39.2
O=C(Nc1ccc2c(c1)OCO2)C(c1ccc(Cl)cc1)N1CCC2(CC1)OCCO2 (stereo unspecified)	52.5*	0.5	-6.7*	9.1	0.5	45.1
COc1ccc(S(=O)(=O)N2Cc3ccccc3CC2C(=O)Nc2nccs2)cc1 (stereo unspecified)	92.9*	0.1	-1.12	3.8	·	·
COC/C=C/C1=CC2=CC(=O)C(C)(OC(=O)c3cnc4ccccc4n3)C(=O)C2=CO1 (stereo unspecified)	·	·	-0.841	·	·	·
COC(=O)c1c(NC(=O)c2ccco2)sc2c1CCC2	23.0	0.8	-0.0594	1.7	0.6	40.5
COC(=O)c1sccc1-n1cccc1C(=O)NCc1ccccc1	46.7	0.5	1.3	0.3	1	3.5
O=C(c1ccccc1)N1CCCCC(S(=O)(=O)c2ccc3ccccc3c2)C1=O (stereo unspecified)	53.5*	0.5	-1.67	9.6	1.6	-62.0
Cc1ccc(N(CC(=O)NC2CCCCC2)C(=O)c2ccc(C)s2)cc1	30.8	0.7	-1.57	8.2	0.4	60.0*
